From PubChem
EWS-Fli block: EWS/Fli transcriptional activity inhibition | A673 NR0B1-luciferase reporter, viability-normalised | inhibition, % at 12.6 µM | 350,000 compounds, 0.67% hits;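 active means mean inhibition of at least 50% after viability correction, with every replicate also passing that limit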;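 further: firefly luciferase signal divided by Alamar Blue viability fluorescence both relative to DMSO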
XiGFP reactiv: reactivates the inactive X chromosome in mouse fibroblasts | activation, % at 7.58 µM | XiGFP mouse fibroblasts, % GFP-positive cells imaging, 3 d; cells co-treated with 5-aza-dC sensitizer; scaled so ellipticine positive control = 100% | 360,000 compounds, 0.055% hits;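 active means mean normalized replicate activation at least 10% and every replicate at or above 10%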
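Material: XiGFP fibroblasts, SV40-immortalized; Buffer or medium: DMEM containing 5-aza-dC; Compound dosing: single point; Times: 3 days compound exposure.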
GSIS activator: GLuc luminescence reporter in INS-1E cells, primary screen for activators of glucose-dependent secretion of insulin | INS-1E GLuc reporter insulin secretion, 2-3 h | activation, % at 16.6 µM | 370,000 compounds, 0.61% hits | AID 743287;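 active means lowest replicate activation of at least 40%, so every replicate reaches that level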
PGC1a acetyl inh: lowers PGC1a acetylation signal in U2OS cells. AlphaScreen anti-acetyl-lysine; with virally co-expressed GCN5 acetyltransferase. inhibition, % at 15.6 µM. 350,000 compounds, 0.17% hits;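 active means every replicate shows inhibition of at least 40%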
MLL AF4-AF9 inh: blocks AF4 peptide binding to human AF9. P42568. AlphaScreen, biotin-AF4 peptide binding to FLAG-AF9. inhibition, % at 10 µM. 350,000 compounds, 0.47% hits;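 active means every replicate reaching a set inhibition limit, whatever the replicate mean, cut at about 25% in these data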
Target sequence (P42568 whole entry, looked up): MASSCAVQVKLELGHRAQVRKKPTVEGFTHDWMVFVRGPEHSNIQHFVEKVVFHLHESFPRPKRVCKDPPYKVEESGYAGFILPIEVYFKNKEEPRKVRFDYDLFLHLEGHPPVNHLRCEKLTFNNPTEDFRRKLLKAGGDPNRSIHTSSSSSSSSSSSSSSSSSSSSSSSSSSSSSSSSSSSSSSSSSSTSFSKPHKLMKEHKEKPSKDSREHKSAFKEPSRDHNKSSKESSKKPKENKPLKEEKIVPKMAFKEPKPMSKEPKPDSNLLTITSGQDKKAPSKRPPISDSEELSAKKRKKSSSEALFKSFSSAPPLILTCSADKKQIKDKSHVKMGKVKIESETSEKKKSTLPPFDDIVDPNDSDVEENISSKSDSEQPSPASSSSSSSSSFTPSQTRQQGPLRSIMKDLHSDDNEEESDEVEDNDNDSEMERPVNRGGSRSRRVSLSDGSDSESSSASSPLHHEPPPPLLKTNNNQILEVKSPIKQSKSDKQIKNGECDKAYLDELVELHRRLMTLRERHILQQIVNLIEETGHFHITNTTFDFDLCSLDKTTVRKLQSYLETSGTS
PAX8 reporter: lowers PAX8-driven luciferase in RMG-I cells. 360,000 compounds, 1.2% hits. RMG-I TPO-luciferase reporter, SteadyGlo, 24 h. inhibition, % at 12.6 µM;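 active means mean replicate inhibition at least 60% with every replicate also reaching 60%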;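 further: luciferase light reporting Pax8 driven TPO promoter activity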
Of the large screens only hits and unclear results are named; the others gave an inactive call. Compounds with a hit are over-represented: about 2.1% of the library has one in this group of screens.

C[C@@H]1CN([C@H](C)CO)C(=O)Cc2cc(NC(=O)Nc3ccc(F)cc3)ccc2O[C@H]1CN(C)CC1CC1	none
Cc1cccc(NC(=S)Nc2ccccn2)c1C	GSIS activator 41 (no result: EWS-Fli block, PGC1a acetyl inh, MLL AF4-AF9 inh)
Cc1cccc(S(=O)(=O)N2CCCCN3[C@H](CO)[C@@H](c4ccc(C#CC(C)C)cc4)[C@H]3C2)c1	none
CCN1CCN(CCCNC(=O)CCC(=O)N2CC(C)Oc3ccc(C)cc32)CC1 (centres undefined)	MLL AF4-AF9 inh 48.9 (no result: GSIS activator)
CC(C)CC#Cc1ccc2c(c1)O[C@H](CN(C)Cc1ccc(F)cc1)[C@H](C)CN([C@H](C)CO)S2(=O)=O	PAX8 reporter 76
CCOc1ccc(OCC)c(S(=O)(=O)NNC(=O)c2c(C)nc3ccccn23)c1	PAX8 reporter 86.5
COc1ccc(S(=O)(=O)N(CCC(=O)O)Cc2ccccc2)cc1	none
C[C@@H](NC(=O)C[C@H]1CC[C@H]2[C@@H](COc3ccc(NS(=O)(=O)c4ccc(Cl)cc4)cc3C(=O)N2C)O1)c1ccccc1	none
COC(=O)c1ccc2nc(-c3ccc4c(c3)OCO4)cn2c1	none
Cc1ccc(S(=O)(=O)N(C)C[C@H]2OCCCC[C@H](C)Oc3ccc(NS(=O)(=O)c4ccccc4)cc3C(=O)N([C@@H](C)CO)C[C@@H]2C)cc1	none
CN(C)CC(=O)Nc1ccc2c(c1)[C@@H]1C[C@H](CC(=O)N3CCCCC3)O[C@H](CO)[C@@H]1O2	none
C[C@@H]1CN(C)C(=O)c2ccccc2O[C@H]1CN(C)S(C)(=O)=O	none (no result: EWS-Fli block, PGC1a acetyl inh, MLL AF4-AF9 inh, PAX8 reporter)
CCCN(CCC)S(=O)(=O)c1ccc(NC(=O)c2cc(C(=O)OC)cc([N+](=O)[O-])c2)cc1	PAX8 reporter 66 (no result: EWS-Fli block, XiGFP reactiv, GSIS activator, MLL AF4-AF9 inh)
Cc1cc(N2CCN(c3ncccn3)CC2)nc2c(C)cccc12	MLL AF4-AF9 inh 41
CN(C)CC#Cc1ccc([C@@H]2[C@@H](CO)N3C(=O)CN(C(=O)Cc4cccnc4)C[C@@H]23)cc1	none
C[C@H](CO)N1C[C@H](C)[C@H](CN(C)S(=O)(=O)c2ccc(F)cc2)OCCCC[C@H](C)Oc2ccc(NC(=O)Nc3ccc(F)cc3)cc2C1=O	PAX8 reporter 75.5 (no result: MLL AF4-AF9 inh)
NC(=O)c1ccsc1NC(=O)CSc1ncnc2sccc12	GSIS activator 57, MLL AF4-AF9 inh inconclusive (no result: PAX8 reporter)
COc1cc(C(=O)NN=C2c3ccccc3-c3ccccc32)cc(OC)c1OC	EWS-Fli block 59 (no result: PGC1a acetyl inh)
O=C(O)c1ccc(-c2nc(-c3ccccc3)c(-c3cccs3)[nH]2)cc1	GSIS activator 53
Cc1ccc(-c2ccc3c(c2)O[C@@H](CN(C)C(=O)C2CCCCC2)[C@H](C)CN([C@@H](C)CO)S3(=O)=O)cc1	none (no result: MLL AF4-AF9 inh, PAX8 reporter)
O=C(Cn1cnc2c(OCc3ccccc3)ncnc21)N[C@H](CO)Cc1cc2ccccc2[nH]1	GSIS activator 49
CSc1ccc(-c2cc3c(c4c2ccn4C)C2CCC3C2)cc1 (centres undefined)	none (no result: XiGFP reactiv)
CCOC(=O)c1cccc(NC(=O)Nc2ccc(OCC)cc2)c1	EWS-Fli block 84 (no result: PGC1a acetyl inh)
Cc1ccc(S(=O)(=O)Nc2ccc3c(c2)C(=O)N([C@@H](C)CO)C[C@H](C)[C@H](CN(C)S(=O)(=O)c2ccccc2)OCCCC[C@H](C)O3)cc1	PAX8 reporter 67.1
Cc1ccc(-c2ccnc3c(Cl)c(C)nn23)cc1	MLL AF4-AF9 inh 51 (no result: PGC1a acetyl inh)
COc1ccc(Oc2ccc(/C=C/C(=O)c3cccc(OC)c3)cc2[N+](=O)[O-])cc1	PAX8 reporter 108
COc1ccc2c3c(n(C)c2c1)[C@@H](CO)N(C(=O)CC1CC1)CC31CCN(C(=O)NC(C)C)CC1	none
C[C@@H]1CN([C@@H](C)CO)C(=O)Cc2cc(NC(=O)Nc3ccc4c(c3)OCO4)ccc2O[C@H]1CN(C)CC1CCCCC1	MLL AF4-AF9 inh 27, PAX8 reporter 83
CCOc1cc(/C=N/NC(N)=S)cc(Br)c1OCc1ccccc1C	none (no result: EWS-Fli block, XiGFP reactiv, GSIS activator, MLL AF4-AF9 inh, PAX8 reporter)
O=C(O)C[C@H]1C=C[C@H](NC(=O)CCN2CCCCC2)[C@@H](CO)O1	none (no result: PAX8 reporter)
C[C@H](CO)N1C[C@H](C)[C@@H](CN(C)C(=O)Nc2ccc(C(F)(F)F)cc2)Oc2ccc(NC(=O)CCCCCC(=O)Nc3ccccc3N)cc2CC1=O	none (no result: MLL AF4-AF9 inh)
CC1=CC(C)(C)N2C(=O)C(=O)c3cc(OC(=O)c4ccco4)cc1c32	EWS-Fli block inconclusive, MLL AF4-AF9 inh 30.9
COc1ccc(C#Cc2ccc3c(c2)O[C@H](CN(C)C(=O)CN2CCOCC2)[C@@H](C)CN([C@H](C)CO)S3(=O)=O)cc1	none
O=C(c1ccco1)N1N=C(C2CCCCC2)CC1(O)C(F)(F)F (centres undefined)	GSIS activator 52
Cc1nc2ccc3nc(NC(=O)C4COc5ccccc5O4)sc3c2s1 (centres undefined)	MLL AF4-AF9 inh 47.6 (no result: GSIS activator)
CCOc1ccc(NC(=O)Nc2cccc(C(=O)O)c2)cc1	EWS-Fli block 91, PAX8 reporter 99
OC[C@@H]1[C@@H](c2ccc(C#Cc3ccccc3)cc2)[C@@H]2CN(Cc3cncnc3)CCCCN12	none
COc1ccc(NC(=O)Nc2ccc3c(c2)C(=O)N([C@H](C)CO)C[C@@H](C)[C@@H](CN(C)C(=O)NC2CCCCC2)O3)cc1	none
CN1C(=O)c2cc(NC(=O)c3cccs3)ccc2OC[C@@H]2O[C@@H](CC(=O)N3CCCCC3)CC[C@H]21	none
Cc1ccc(NC2=CC(=O)C(=O)c3ccccc32)cc1	none (no result: EWS-Fli block, XiGFP reactiv, GSIS activator, MLL AF4-AF9 inh)
CC(C)(C)OC(=O)NCCCCCNC(=O)c1ncn(Cc2ccccc2)c1C(=O)NCCCCCNC(=O)OC(C)(C)C	PAX8 reporter 75
COc1cc2c(cc1OC)C(=O)N1[C@H]3c4cc(C)ccc4OC[C@@H]3[C@H](c3ccccc3)[C@]1(C)C(=O)N2	EWS-Fli block 58
C[C@@H]1CCCCO[C@H](CN(C)C(=O)Nc2cccc3ccccc23)[C@H](C)CN([C@@H](C)CO)C(=O)c2cc(N(C)C)ccc2O1	MLL AF4-AF9 inh inconclusive, PAX8 reporter 71
C[C@H]1CN([C@@H](C)CO)C(=O)c2cc(NS(=O)(=O)c3ccccc3)ccc2O[C@H]1CN(C)C(=O)Nc1ccccc1	none
O=C(CCS(=O)(=O)c1ccccc1)Nc1nc2ccc(F)cc2s1	PAX8 reporter 107 (no result: PGC1a acetyl inh)
O=C(CC1CC1)N[C@@H]1CC[C@H](CCNS(=O)(=O)c2ccc(Cl)cc2)O[C@H]1CO	PGC1a acetyl inh 64
COc1cc(OC)c2c3c(c(C4CCCCC4)nc2c1)CCC3	GSIS activator 266 (no result: MLL AF4-AF9 inh)
CCCN1C[C@H](C)[C@H](OC)CN(C)C(=O)c2cc(NC(=O)c3ccno3)ccc2OC[C@H]1C	none
Cn1c(=O)c(NC2CCCCC2)c2c3c(cccc31)C(=O)c1ccccc1-2	XiGFP reactiv 116
CC(=O)Nc1ccc2c3c(cccc13)C(=O)N(c1ccccc1)C2=O	none (no result: PGC1a acetyl inh)
